A selection: hits, their analogues and other compounds. The true share with any hit is near 2%.
SR-BI uptake up: activators of SR-BI mediated HDL lipid uptake; CHO ldlA[mSR-BI] cells, DiI-HDL uptake fluorescence, 3 h; 100 = double the neutral-control signal; 0.096% of 320,000 active; activation, % at 12.5 µM;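 active = mean replicate activation of at least 60% and every replicate at or above 60%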;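 also: 0% = median plate neutral-control signal and 100% = twice that signal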
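system = CHO ldlA[mSR-BI] cells, LDL receptor-null, SR-BI overexpressing | medium = Ham's F12 with 0.5% BSA, HEPES 25 mM, pH 7.4 | probe or stimulus = DiI-HDL 10 µg/mL | compound dosing = single-point compound dose | incubation = compound exposure 3 h, 37 °C | technique = DiI fluorescence, bottom read | read-out = cell-associated DiI fluorescence as measure of HDL uptake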
dFosB act: activators of mouse delta FosB homodimer; purified delta FosB, TAMRA-CDK5 oligo fluorescence polarization; percent of positive-control signal above neutral wells; activation, % at 25 µM; 0.99% of 340,000 active;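 active = mean activation above about 17%, with every replicate also reaching it, limit read from the data, passing the limit was not always enough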
Target sequence (P13346 whole entry, looked up): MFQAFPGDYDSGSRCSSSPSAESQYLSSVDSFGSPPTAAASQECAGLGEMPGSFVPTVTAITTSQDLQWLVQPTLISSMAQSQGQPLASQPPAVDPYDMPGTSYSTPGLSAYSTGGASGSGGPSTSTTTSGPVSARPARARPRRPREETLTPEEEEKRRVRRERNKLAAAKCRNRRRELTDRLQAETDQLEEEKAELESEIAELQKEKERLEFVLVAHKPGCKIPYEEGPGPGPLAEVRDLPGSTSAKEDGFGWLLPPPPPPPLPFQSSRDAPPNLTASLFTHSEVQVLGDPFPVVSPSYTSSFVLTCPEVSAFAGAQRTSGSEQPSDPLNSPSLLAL
SR-BI DiI inh: mouse SR-BI HDL lipid transfer inhibition. inhibition, % at 12.5 µM. ldlA[mSR-BI] CHO cells, DiI-HDL uptake fluorescence, 3 h. 0.96% of 320,000 active. Q61009. AID 488896;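 active = mean replicate inhibition of at least 70% and a set share of replicates each scoring 70 or more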;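 also: 0% = median of neutral control wells and 100% = median of positive control wells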
CDK5 inh: blocks human CDK5/p35 kinase activity; Q00535+Q15078; Recombinant CDK5/p35, ADP-Glo luminescence, 60 min; inhibition, % at 10 µM; 0.01% of 330,000 active;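 active = highest replicate inhibition of at least 50% and at least 75% of replicates reaching 50%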;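 also: plate controls were DMSO neutral control for no effect and GW8510 at 10 µM for full effect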
* marks the source's active call; other numbers are inactive results; i = inactive; ? = inconclusive; . = no result given.

SMILES	SR-BI uptake up	dFosB act	SR-BI DiI inh	CDK5 inh
CCc1c(C)nc2cc(-c3ccc(OC)c(OC)c3)nn2c1NCC1CC1	-88.8	-2.4	88.8*	-1.0
Cc1cc(F)ccc1NC(=O)CCc1c(C)nn(-c2ccc(N3CCCCC3)nn2)c1C	-82.4	-6.2	82.4*	-0.4
COc1ccccc1Nc1ccc(Nc2ccccc2OC)nn1	-80.7	-2.4	80.7*	-2.5
O=C(Nc1ccc(NC(=O)c2ccccn2)cc1)C(=O)Nc1ccc2c(c1)OCCO2	-16.4	18.7*	16.4	-0.2
COc1cccc(C(=O)NC(=S)Nc2ccccc2N2CCCC2)c1	-85.0	-10.2	85.0*	0.3
CCOC(=O)N1CCC(N2C(=O)c3ccc(C(=O)Nc4ccc(F)cc4F)cc3C2=O)CC1	-78.5	-4.6	78.5*	-2.3
CCCC(C)C(=O)Nc1nc(C)c(-c2csc(Nc3ccc(Cl)cc3)n2)s1 (stereo not drawn)	-84.7	-2.0	84.7*	1.6
CC(NCCc1ccc(S(N)(=O)=O)cc1)C(=O)NCCc1ccc(F)cc1 (stereo not drawn)	-5.0	-0.2	5.0	-0.6
CCN(CC)CCNC(=O)CNC(=O)c1nn(-c2ccc(OC)c(OC)c2)c(=O)c2ccccc12	15.5	-2.4	-15.5	0.2
Cc1ccc(S(=O)(=O)NC2=NCN(C(C)C)CN2)cc1	.	-5.6	.	-0.1
O=C(c1ccc(Cl)cc1)N1CCC2CC1c1cc(-c3ccccc3)ccc12 (stereo not drawn)	-27.3	-4.8	27.3	-1.7
Cc1noc(/C=C/N(C)C)c1S(=O)(=O)N1CCCC(C(=O)Nc2ccccc2F)C1 (stereo not drawn)	-1.7	-8.4	1.7	-0.2
C=CCNC(=S)Nc1sc2c(c1C(=O)OCC)CC(C(C)C)OC2 (stereo not drawn)	-73.6	-11.0	73.6*	-2.9
O=C(Nc1ccc(NC(=O)c2cccs2)cc1)c1ccc2c(c1)OCCO2	.	16.7*	.	-1.0
O=[N+]([O-])c1ccc2nc(-c3ccc(Cl)cc3)n(OCc3ccccc3)c2c1	-80.7	-6.2	80.7*	2.7
Cc1nc(SCC(=O)Nc2c(C)nn(C)c2C)c2cnn(-c3ccccc3)c2n1	-24.1	7.1	24.1	0.4
O=C(Nc1cccc(-c2csc(Nc3ccccc3)n2)c1)c1ccccc1	-76.9	-6.1	76.9*	-4.9
O=C(CSc1nc2[nH]ncc2c(=O)[nH]1)NCc1ccc(F)cc1	-8.9	-2.4	8.9	1.4
O=C(Nc1ccc(S(=O)(=O)Nc2cnc3ccccc3n2)cc1)c1ccc(F)cc1	13.8	-2.5	-13.8	-2.7
Nc1nc(SCC(=O)c2ccc(Br)s2)n[nH]1	640.8*	-7.1	i	0.7
CSc1cccc(NC(=O)CCn2c(=O)c3cccn3c3cccnc32)c1	-77.2	-2.5	77.2*	-0.2
Cc1ccc(C(=O)Nc2ccc(Nc3ccccc3)cc2)cc1C	-99.4	-6.2	99.4*	0.7
COc1ccc(COc2cc(-c3cccc(OC)c3)nc3ccc(NC(=O)c4ccc(N(C)C)cc4)cc23)cc1	-90.3	-4.0	90.3*	-1.6
CC(/C=N/NC(=O)c1cc(-c2cccn2C)n[nH]1)=C\c1ccccc1	-38.4	-4.6	38.4	0.4
O=c1c2ccccc2oc2c1oc1ccccc12	-3.3	-22.8	3.3	-1.2
SMILES	SR-BI uptake up	dFosB act	SR-BI DiI inh	CDK5 inh
CCOc1ccc(-c2c(C(=O)N/N=C/c3ccc(C)o3)nnn2-c2nonc2N)cc1	-75.8	-1.3	75.8*	-0.8
COc1cc(-c2cc(C(=O)Nc3ccc(O)cc3)c3ccccc3n2)cc(OC)c1OC	.	2.7	.	-0.2
O=C(Nc1nccs1)[C@@H]1CCCN1S(=O)(=O)c1ccccc1F	-13.6	1.0	13.6	0.5
Cc1ccc(NC(=O)c2cc3ccccc3oc2=N)cc1	17.7	6.1	-17.6	0.5
CN(C)c1ccc(NC(=O)c2sc(SCC(=O)Nc3ccc(Br)cc3)nc2N)cc1	1.5	28.5*	-1.5	0.4
COCCCNC(=O)c1cc2c(-c3ccc(Cl)cc3)nn(C)c2s1	-76.6	-30.1	76.5*	0.8
CC(=O)Nc1cccc(NC(=O)c2cc(-c3cccnc3)nc3ccc(Cl)cc23)c1	-73.3	-13.0	73.3*	0.1
CC1(C)c2[nH]c3ccccc3c2C[C@H]2C(=O)N(Cc3cccc(F)c3)C(=O)N21	-69.0	-1.3	69.0	-0.4
CN(C)CCNc1ccc(CO)c2oc3ccc(O)cc3c(=O)c12	-4.4	25.6*	4.4	1.0
COc1ccc(CCNC(=O)C(CCC(N)=O)NS(=O)(=O)c2ccc(Cl)cc2)cc1OC (stereo not drawn)	9.3	3.2	-9.3	0.8
O=C(Cn1c(=O)n(Cc2ccco2)c(=O)c2ccccc21)Nc1cccc(Cl)c1	-17.7	?	17.7	1.3
CC(C)Cc1nc(C(N)=O)c2[nH]c(=O)n(-c3ccc(F)cc3)c2n1	34.2	-13.9	-34.2	0.2
Oc1ccc(/C=N/Nc2ccnc3cc(Cl)ccc23)cc1O	-29.8	108.6*	29.8	3.5
Cc1cc(C)n(CCNS(=O)(=O)c2ccc(C)c(C)c2)n1	17.0	-1.6	-17.0	-0.4
CCCCCCC(=O)Nc1nc(C)c(-c2csc(Nc3cc(Cl)ccc3C)n2)s1	-63.5	6.2	63.5	0.0
O=C(NC(=S)Nc1ccccc1N1CCCC1)c1ccco1	-7.1	-3.9	7.1	1.3
COc1ccc(/C=N/Nc2nnc(-c3ncc[nH]3)c3ccccc23)cc1	-3.2	-11.4	3.2	-0.2
O=C(COC(=O)c1cc(=O)[nH]c2ccccc12)NCc1ccc(F)cc1	7.2	-10.1	-7.2	-9.4
O=C(O)COCC(=O)Nc1ccc(-n2cnnn2)cc1	30.0	-8.9	-30.0	-4.2
COc1cc(Cl)c(C)cc1NC(=O)CNC(=O)Cn1cnc2ccccc2c1=O	-85.0	13.5	85.0*	2.2
Cn1c(=O)[nH]c(=O)c2c1nc(N1CCCCC1)n2CC(O)COc1ccccc1 (stereo not drawn)	11.6	1.8	-11.6	-0.9
COc1ccc(CC(=O)NNS(=O)(=O)c2ccc([N+](=O)[O-])cc2)cc1OC	61.4*	2.9	-61.4	0.1
CN(CC(=O)Nc1cccc(F)c1)C(=O)c1cc(S(=O)(=O)N2CCN(c3ccccc3)CC2)ccc1Cl	-0.4	-8.1	0.4	0.8
CN(C)CCCN(C(=O)c1nc2ccccc2s1)c1nc2ccc(F)cc2s1	-20.5	13.6	20.5	1.9
CC(=O)c1cccc(N=Nc2c(-c3ccccc3)[nH]n(-c3ccccc3)c2=O)c1	-100.1	-3.4	100.1*	0.6
CCOc1ccccc1C(=O)Nc1cc(Cl)ccc1O	-86.0	-2.0	86.0*	0.2
Cc1ccc(COn2c(-c3ccc(Cl)cc3)nc3ccc([N+](=O)[O-])cc32)cc1	-17.6	1.4	17.6	-0.3
